Data from ChEMBL document CHEMBL1122388, “beta 1-selective adrenoceptor antagonists. 2. 4-ether-linked phenoxypropanolamines” (J Med Chem, 1983).

Assays:
[1] = target: Adrenergic receptor beta (Rattus norvegicus) (UniProt P18090+P10608+P26255); experiment: Beta agonistic activity as the dose required to increase heart rate by 30 beats/min in anesthetized rats upon intravenous administration; format: functional, organism-based
In short: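 Rats anesthetized with pentobarbitone sodium (75 mg/kg ip), reserpine-pretreated (5 mg/kg ip) 20-24 h earlier. Single doses of test compound given into tail vein, up to 20 animals depending on activity; blood pressure and heart rate recorded. ED30 (dose raising heart rate 30 beats/min) with 95% confidence limits from log dose-response linear regression.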

[2] = target: Beta-1 adrenergic receptor (Rattus norvegicus) (UniProt P18090); experiment: Compound was tested for beta-1 adrenergic receptor blocking activity as the dose required to inhibit 50% of tachycardia in anesthetized rats; format: functional
Chain of Beta-1 adrenergic receptor (Rattus norvegicus) (P18090 whole entry, looked up): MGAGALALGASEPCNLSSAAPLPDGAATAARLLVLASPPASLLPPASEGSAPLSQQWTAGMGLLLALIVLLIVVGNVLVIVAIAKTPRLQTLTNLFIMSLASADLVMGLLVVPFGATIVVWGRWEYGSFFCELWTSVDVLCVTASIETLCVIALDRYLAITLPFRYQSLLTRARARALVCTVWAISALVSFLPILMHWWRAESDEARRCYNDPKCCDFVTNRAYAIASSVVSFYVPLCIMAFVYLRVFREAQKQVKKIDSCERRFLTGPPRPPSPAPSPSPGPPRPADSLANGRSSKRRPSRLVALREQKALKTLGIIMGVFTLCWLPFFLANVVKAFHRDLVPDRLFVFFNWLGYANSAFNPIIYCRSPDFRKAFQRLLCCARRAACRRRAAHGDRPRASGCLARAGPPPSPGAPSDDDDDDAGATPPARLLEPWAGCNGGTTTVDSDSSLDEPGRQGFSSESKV
In short: (§1)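 Isoprenaline (0.1 µg/kg) and test compound in saline given into right femoral vein; blood pressure from left carotid artery, heart rate by tachograph triggered from arterial pulse. Test compound injected 5 min after isoprenaline, cumulative doses up to, in most cases, 2 mg/kg. Six rats per compound; ED50 with 95% confidence limits from log dose-response linear regression.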

[3] = target: Beta-2 adrenergic receptor (Rattus norvegicus) (UniProt P10608); experiment: Beta-2 adrenergic receptor antagonist activity as the dose required to inhibit 50% of vasodepressor response in anesthetized rats
Chain of Beta-2 adrenergic receptor (Rattus norvegicus) (P10608 whole entry, looked up): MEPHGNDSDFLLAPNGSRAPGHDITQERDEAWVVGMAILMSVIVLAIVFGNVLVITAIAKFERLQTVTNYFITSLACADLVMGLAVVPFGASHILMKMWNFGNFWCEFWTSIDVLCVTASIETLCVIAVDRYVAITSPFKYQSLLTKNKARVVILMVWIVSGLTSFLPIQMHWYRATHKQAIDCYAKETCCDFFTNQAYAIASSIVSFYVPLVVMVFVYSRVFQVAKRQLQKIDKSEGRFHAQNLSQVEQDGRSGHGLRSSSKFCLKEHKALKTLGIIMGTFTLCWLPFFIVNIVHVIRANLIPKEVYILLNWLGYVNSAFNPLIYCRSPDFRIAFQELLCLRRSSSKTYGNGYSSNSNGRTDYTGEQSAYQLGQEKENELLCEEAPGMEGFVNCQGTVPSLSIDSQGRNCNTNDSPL

[4] = target: Beta-1 adrenergic receptor (Rattus norvegicus) (UniProt P18090); experiment: Beta-1 adrenoceptor blocking activity as the dose required to inhibit 50% of tachycardia in anesthetized rats; format: functional; in short: as §1

`CC(C)NCC(O)COc1ccc(CCOCCOc2ccccc2)cc1` (centres undefined) gave an ED30 [1] greater than 1 mg/kg, an ED50 [2] of 0.068 mg/kg and an ED50 [3] of 0.924 mg/kg.
With `CC(C)NCC(O)COc1ccc(OCCOCCOc2ccccc2)cc1` (centres undefined) the ED30 [1] was 0.017 mg/kg, the ED50 [3] was greater than 5 mg/kg and the ED50 [4] was 0.041 mg/kg.
In the case of `CC(C)NCC(O)COc1ccc(OCCOCCc2ccccc2)cc1Cl` (centres undefined), the ED30 [1] is reported as 0.016 mg/kg, the ED50 [3] is reported as 0.834 mg/kg and the ED50 [4] is reported as 0.025 mg/kg.
Compound `COc1ccc(CCOCCOc2ccc(OCC(O)CNC(C)C)cc2)cc1` (centres undefined) has an ED30 [1] of 0.009 mg/kg, an ED50 [3] greater than 2 mg/kg and an ED50 [4] of 0.344 mg/kg.
Compound `CSc1ccc(CCOCCOc2ccc(OCC(O)CNC(C)C)cc2)cc1` (centres undefined) has an ED30 [1] of 0.042 mg/kg, an ED50 [3] greater than 2 mg/kg and an ED50 [4] of 0.174 mg/kg.
`Cc1ccc(CCOCCOc2ccc(OCC(O)CNC(C)C)cc2)cc1` (centres undefined) showed an ED30 [1] of 0.022 mg/kg, an ED50 [3] greater than 2 mg/kg and an ED50 [4] of 0.066 mg/kg.
With `CC(C)NCC(O)COc1ccc(OCCOCCc2ccc(F)cc2)cc1F` (centres undefined) the ED30 [1] was 0.045 mg/kg, the ED50 [3] was greater than 2 mg/kg and the ED50 [4] was 0.001 mg/kg.
`CC(C)(C)NCC(O)COc1ccc(OCCOCCc2ccc(F)cc2)cc1` (centres undefined) gave an ED30 [1] of 0.024 mg/kg, an ED50 [3] greater than 2 mg/kg and an ED50 [4] of 0.002 mg/kg.
`CC(C)NCC(O)COc1ccc(CC(N)=O)cc1` (centres undefined) gave an ED30 [1] greater than 1 mg/kg and an ED50 [4] of 0.091 mg/kg.
With `CC(C)NCC(O)COc1ccc(CCOCCc2ccccc2)cc1` (centres undefined) the ED30 [1] was greater than 1 mg/kg, the ED50 [2] was 0.163 mg/kg and the ED50 [3] was greater than 2 mg/kg.
For `CC(C)NC[C@H](O)COc1ccc(OCCOCCc2ccc(F)cc2)cc1` (stereo in doubt; 14a), the ED30 [1] was 0.019 mg/kg, the ED50 [3] was greater than 2 mg/kg and the ED50 [4] was 0.004 mg/kg.
In the case of `CC(C)(C)NCC(O)COc1ccc(OCCOCCc2ccccc2)cc1` (centres undefined), the ED30 [1] is reported as 0.022 mg/kg, the ED50 [3] is reported as 0.979 mg/kg and the ED50 [4] is reported as 0.018 mg/kg.
Work on `CC(C)NC[C@H](O)COc1ccc(OCCOCCc2ccc(F)cc2)cc1` (stereo in doubt; 14b) yielded an ED30 [1] greater than 1 mg/kg, an ED50 [3] greater than 2 mg/kg and an ED50 [4] greater than 2 mg/kg.
Work on `CC(C)NCC(O)COc1ccc(OCCOCCOc2ccc(OCC(O)CNC(C)C)cc2)cc1` (centres undefined) yielded an ED30 [1] of 0.005 mg/kg, an ED50 [3] greater than 10 mg/kg and an ED50 [4] of 0.052 mg/kg.
Work on `CC(C)NCC(O)COc1ccc(OCCOCCc2ccccc2)cc1` (centres undefined) yielded an ED30 [1] of 0.02 mg/kg, an ED50 [3] greater than 50 mg/kg and an ED50 [4] of 0.015 mg/kg.
Compound `CC(C)NCC(O)COc1ccc(OCCOCCc2ccc(F)cc2)cc1` (centres undefined) has an ED30 [1] of 0.037 mg/kg, an ED50 [3] greater than 2 mg/kg and an ED50 [4] of 0.003 mg/kg.
In the case of `COCCc1ccc(OCC(O)CNC(C)C)cc1` (centres undefined), the ED30 [1] is reported as greater than 1 mg/kg and the ED50 [4] is reported as 0.25 mg/kg.
`CC(C)NCC(O)COc1ccc(OCCOCCc2ccc(F)cc2)c(F)c1` (centres undefined) showed an ED30 [1] greater than 1 mg/kg, an ED50 [3] greater than 2 mg/kg and an ED50 [4] of 0.001 mg/kg.
`CC(C)NCC(O)COc1ccc(OCCOCCc2ccc(Cl)cc2)cc1` (centres undefined) showed an ED30 [1] of 0.032 mg/kg, an ED50 [3] greater than 2 mg/kg and an ED50 [4] of 0.627 mg/kg.
Compound `CC(C)NCC(O)COc1ccc(OCCOCCc2ccc(C#N)cc2)cc1` (centres undefined) has an ED30 [1] of 0.032 mg/kg, an ED50 [3] greater than 2 mg/kg and an ED50 [4] of 0.654 mg/kg.
In the case of `CC(=O)Nc1ccc(CCOCCOc2ccc(OCC(O)CNC(C)C)cc2)cc1` (centres undefined), the ED30 [1] is reported as 0.029 mg/kg, the ED50 [3] is reported as greater than 2 mg/kg and the ED50 [4] is reported as greater than 2 mg/kg.
`Cc1cc(OCCOCCc2ccccc2)ccc1OCC(O)CNC(C)C` (centres undefined) gave an ED30 [1] of 0.057 mg/kg, an ED50 [3] greater than 2 mg/kg and an ED50 [4] of 0.572 mg/kg.
